In ChEMBL document CHEMBL3272068, “Synthesis and biological activities of some N4-substituted 4-aminopyrazolo(3,4-d)pyrimidines” (J Med Chem, 1976):

What was measured:
[1] = Antiproliferative activity against human RPMI6410 cells assessed as cell viability at 0.1 mM after 72 hrs by trypan blue dye based hemocytometer analysis relative to control; assay type: functional; conditions: RPMI 6410, 72 h, read-out: Activity
How it was run: (§1)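 Nc 37 (normal donor buffy coat), RPMI 6410 (myeloblastic leukemia) and murine L1210 cells. Compound dissolved in Me2SO, held at 37° overnight for sterilization, diluted in RPMI 1640 + 10% fetal calf serum to final 10⁻⁴ M with 0.5% Me2SO. Unagitated tubes seeded at 2–5 × 10⁵ cells/ml from log-phase stocks. Trypan blue (0.05%) hemocytometer counts every 24 h. Viable density versus control at 72 h banded into rating categories.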

[2] = test system: L1210; test: Antiproliferative activity against mouse L1210 cells assessed as cell viability at 0.1 mM after 72 hrs by trypan blue dye based hemocytometer analysis relative to control; assay type: functional; conditions: L1210, 72 h, read-out: Activity; how it was run: as §1
[3] = Antiproliferative activity against human Nc37 cells assessed as cell viability at 0.1 mM after 72 hrs by trypan blue dye based hemocytometer analysis relative to control; set-up: species or system NC-37; conditions: read-out: Activity; how it was run: as §1
[4] = Antiproliferative activity against human RPMI6410 cells assessed as growth inhibition at 0.1 mM; assay type: functional; conditions: RPMI 6410; how it was run: as §1

| Structure (SMILES) | viability at 100 µM [1] | viability at 100 µM [2] | viability at 72 h, 100 µM [3] | inhibition at 100 µM [4] |
| --- | --- | --- | --- | --- |
| CCCCNC(=O)Nc1ncnc2[nH]ncc12 | 80% | 60% | 80% | – |
| C=CCNC(=O)Nc1ncnc2[nH]ncc12 | 90% | 0% | 30% | – |
| CC(C)CNC(=O)Nc1ncnc2[nH]ncc12 | 60% | 60% | 60% | – |
| C[C@@H](O)[C@H](NC(=O)Nc1ncnc2[nH]ncc12)C(=O)O | 30% | 30% | 30% | – |
| O=C(Nc1ccc(Cl)cc1)Nc1ncnc2[nH]ncc12 | 30% | 30% | 30% | – |
| CCCCNC(=O)Nc1ncnc2[nH]cnc12 | – | – | – | 70% |
| O=C(Nc1ncnc2[nH]ncc12)NC12CC3CC(CC(C3)C1)C2 | 30% | 0% | 30% | – |
| O=C(Nc1ccccc1F)Nc1ncnc2[nH]ncc12 | 60% | 60% | 90% | – |
| O=C(NCCCc1ccccc1)Nc1ncnc2[nH]ncc12 | 60% | 60% | 30% | – |
| O=C(Nc1cccc(Cl)c1)Nc1ncnc2[nH]ncc12 | 0% | 0% | 0% | – |
| CC(C)NC(=O)Nc1ncnc2[nH]ncc12 | 80% | 80% | 30% | – |
| CCNc1ncnc2[nH]ncc12 | 90% | 60% | 90% | – |
| O=C(Nc1ccccc1Cl)Nc1ncnc2[nH]ncc12 | 80% | 60% | 90% | – |
| O=C(O)CNC(=O)Nc1ncnc2[nH]ncc12 | 60% | 80% | 90% | – |
| O=C(Nc1ccccc1)Nc1ncnc2[nH]ncc12 | 30% | 60% | 90% | – |
| C#CCNC(=O)Nc1ncnc2[nH]ncc12 | 30% | 60% | 90% | – |
| CC(C)(C)NC(=O)Nc1ncnc2[nH]ncc12 | 60% | 30% | 60% | – |
| CCCCCNC(=O)Nc1ncnc2[nH]ncc12 | 30% | 30% | 0% | – |
| C=CCNc1ncnc2[nH]ncc12 | 30% | 60% | 60% | – |
| CC(C)CCNC(=O)Nc1ncnc2[nH]ncc12 | 60% | 60% | 60% | – |
| CC(C)CCNc1ncnc2[nH]ncc12 | 30% | 0% | 0% | – |
| c1ccc(CNc2ncnc3[nH]ncc23)cc1 | 30% | 0% | 30% | – |
| CC(C)(C)CNC(=O)Nc1ncnc2[nH]ncc12 | 60% | 30% | 60% | – |
| CCCCCCCCNC(=O)Nc1ncnc2[nH]ncc12 | 0% | 0% | 0% | – |
| O=C(NCCCCc1ccccc1)Nc1ncnc2[nH]ncc12 | 80% | 30% | 60% | – |
| CC(C)CCNC(=O)Nc1ncnc2[nH]cnc12 | – | – | – | 70% |
| CCCCCNC(=O)Nc1ncnc2[nH]cnc12 | – | – | – | 70% |
| CCOCCNC(=O)Nc1ncnc2[nH]ncc12 | 30% | 80% | 80% | – |
| CC(C)Nc1ncnc2[nH]ncc12 | 60% | 90% | 30% | – |
